Our source for the CC50, inhibition and Activity values is ChEMBL document CHEMBL5154790 (J Med Chem, 2022).

The source made the active and inactive calls. The rule behind the calls is not given here. A value given as a limit tells only on which side of the number the result lay.

The nature of series [1]: Cytotoxicity against human SH-SY5Y cells assessed as reduction in cell viability incubated for 24 hrs by propidium iodide staining based fluorescence analysis. It counts as toxicity. As to conditions: read-out: LD50.
Series [2] deals with Cholinesterase (Homo sapiens) (UniProt P06276). In words: Inhibition of human recombinant BChE at 100 uM using butyrylthiocholine iodide as substrate preincubated for 20 mins followed by substrate addition and measured every 240 sec by Ellman's method relative to control. Background: DTNB colorimetry detects thiols as they appear.
Series [3] relates to Mus musculus. In words: Antialzheimer activity against SAMP8 mouse assessed as increase in hippocampal sAPPalpha levels at 2 mg/kg, po measured after 4 weeks by Western blot analysis. It counts as functional, organism-based. The essentials: (§1)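 SAMP8 mice received oral dosing daily for 4 weeks at 2 mg kg⁻¹ day⁻¹, with vehicle-treated SAMP8 mice as controls. Hippocampal protein levels were expressed relative to the SAMP8 control group, set to 100%; for tau this is the p-Tau (Ser396 and Ser404) ratio. Values are mean ± SEM, tested against control.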

Series [4] concerns Mus musculus. In words: Antineuroinflammatory activity in SAMP8 mouse assessed as increase in synaptophysin expression in hippocampus tissue at 2 mg/kg, po measured after 4 weeks by Western blot analysis. The format is functional, organism-based. The essentials:
as §1

Series [5] relates to Mus musculus. In words: Antineuroinflammatory activity in SAMP8 mouse assessed as decrease in NFkappaB protein expression hippocampus tissue at 2 mg/kg, po measured after 4 weeks by Western blot analysis. The format is functional, organism-based. In a few lines: as §1
In general terms: In western blotting, separated proteins are transferred to a membrane and probed.

Series [6] has as its system Mus musculus. The series is described as follows: Antineuroinflammatory activity in SAMP8 mouse assessed as decrease in IL-6 gene expression hippocampus tissue at 2 mg/kg, po measured after 4 weeks by RT-PCR analysis. The format is functional, organism-based. The essentials: (§2)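 Hippocampal gene expression was measured by real-time PCR in SAMP8 mice after daily oral treatment for 4 weeks (2 mg kg⁻¹ day⁻¹), compared with vehicle-treated SAMP8 controls. Values are mean ± SEM.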

In series [7] the test system is Mus musculus. The series is described as follows: Cognitive enhancement effect […] of SAMP8 mouse assessed as increase in novelty discrimination index at 2 mg/kg, po administered 4 weeks by Novel object recognition test. It counts as functional, organism-based. The essentials:
(§3)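 SAMP8 mice were dosed orally once daily for 4 weeks at 2 mg kg⁻¹ day⁻¹; controls received vehicle. In the novel object recognition test, a familiarization phase preceded testing for short-term and long-term working memory. The discrimination index scores the ability to distinguish a known from a new object. Values are mean ± SEM.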

The test system of series [8] is Mus musculus. In words: Antialzheimer activity against SAMP8 mouse assessed as decrease in hippocampal sAPPbeta levels at 2 mg/kg, po measured after 4 weeks by Western blot analysis. It counts as functional, organism-based. In a few lines:
as §1

In series [9] the test system is Mus musculus. In words: Antineuroinflammatory activity in SAMP8 mouse assessed as decrease in Gfap gene expression hippocampus tissue at 2 mg/kg, po measured after 4 weeks by RT-PCR analysis. It counts as functional, organism-based. The essentials:
as §2

The subject of series [10] is Mus musculus. In words: Cognitive enhancing effect in SAMP8 mouse assessed as improvement of long term memory by measuring increased discrimination index at 2 mg/kg, po administered for 4 weeks by novel object recognition test. It counts as functional, organism-based. The essentials:
as §3

Series [11] has as its system Mus musculus. The series is described as follows: Antineuroinflammatory activity in SAMP8 mouse assessed as decrease in IL-1beta gene expression hippocampus tissue at 2 mg/kg, po measured after 4 weeks by RT-PCR analysis. The format is functional, organism-based. The essentials:
as §2

Series [12] deals with Mus musculus. The series is described as follows: Cognitive enhancing effect in SAMP8 mouse assessed as improvement of short term memory by measuring discrimination index at 2 mg/kg, po administered for 4 weeks by novel object recognition test. It counts as functional, organism-based. The essentials: as §3
The subject of series [13] is Mus musculus. The series is described as follows: Antialzheimer activity against SAMP8 mouse assessed as reduction in tau phosphorylation ar Ser396 residue at 2 mg/kg, po measured after 4 weeks by Western blot analysis. The format is functional, organism-based. The essentials:
as §1

Cholinesterase (Homo sapiens), sequence (P06276 whole entry): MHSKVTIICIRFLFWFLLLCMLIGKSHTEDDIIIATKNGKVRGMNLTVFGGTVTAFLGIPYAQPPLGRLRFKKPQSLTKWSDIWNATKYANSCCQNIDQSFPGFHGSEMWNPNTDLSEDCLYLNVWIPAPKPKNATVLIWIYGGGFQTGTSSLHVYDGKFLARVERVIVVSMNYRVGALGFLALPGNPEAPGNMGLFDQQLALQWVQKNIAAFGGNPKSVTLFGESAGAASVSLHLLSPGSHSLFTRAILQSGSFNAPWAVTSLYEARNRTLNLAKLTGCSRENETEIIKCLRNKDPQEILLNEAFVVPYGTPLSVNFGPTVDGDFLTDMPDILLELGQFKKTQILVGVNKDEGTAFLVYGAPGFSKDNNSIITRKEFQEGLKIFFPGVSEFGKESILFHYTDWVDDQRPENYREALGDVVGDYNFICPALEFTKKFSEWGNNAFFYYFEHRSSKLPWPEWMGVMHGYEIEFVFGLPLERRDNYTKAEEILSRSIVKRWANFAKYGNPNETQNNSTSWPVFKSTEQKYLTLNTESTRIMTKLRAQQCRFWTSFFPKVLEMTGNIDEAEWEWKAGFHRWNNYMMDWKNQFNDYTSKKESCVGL

As for `O=C(Nc1ccc(OC(F)(F)F)cc1)NC1CCN(C(=O)CCNc2c3c(nc4cc(Cl)ccc24)CCCC3)CC1`, in series [1], the CC50 at 24 h came out at 92.8 µM.
For the molecule `CC(=O)N1CCC(NC(=O)Nc2ccc(OC(F)(F)F)cc2)CC1`, the inhibition (usually how much of the control response was suppressed) in series [2] is less than 10%.
In the case of `O=C(Nc1ccc(OC(F)(F)F)cc1)NC1CCN(C(=O)CCCCNc2c3c(nc4cc(Cl)ccc24)CCCC3)CC1`, in series [1], the CC50 at 24 h was greater than 100 µM. Moreover, the outcome with Mus musculus [3], with Mus musculus [4], with Mus musculus [5], in the series on Mus musculus [6], in the series on Mus musculus [7] and with Mus musculus [8] was Active. In addition, the outcome in the series with Mus musculus [9], in the series with Mus musculus [10], with Mus musculus [11], in the series on Mus musculus [12] and with Mus musculus [13] was Active.
As to `O=C(Nc1ccc(OC(F)(F)F)cc1)NC1CCN(C(=O)CCCNc2c3c(nc4cc(Cl)ccc24)CCCC3)CC1`, the CC50 at 24 h in series [1] is greater than 100 µM.
As for `CC1=C[C@@H]2Cc3nc4cc(Cl)ccc4c(NCCCCC(=O)N4CCC(NC(=O)Nc5ccc(OC(F)(F)F)cc5)CC4)c3[C@H](C1)C2`, the CC50 at 24 h in series [1] is greater than 100 µM.
